# pKi: −log10 of the molar value. Where “and” joins values, the source holds several entries; their conditions need not be identical. Equal values may be shown once.
# Legend:
# [1] = target: T1, Ornithine decarboxylase (Rattus norvegicus) (UniProt P09057); assay: In vivo inhibitory activity against Ornithine Decarboxylase (ODC) in rats; type: functional, organism-based; set-up: concentration or dose not given beside the values
# T1 sequence (whole entry): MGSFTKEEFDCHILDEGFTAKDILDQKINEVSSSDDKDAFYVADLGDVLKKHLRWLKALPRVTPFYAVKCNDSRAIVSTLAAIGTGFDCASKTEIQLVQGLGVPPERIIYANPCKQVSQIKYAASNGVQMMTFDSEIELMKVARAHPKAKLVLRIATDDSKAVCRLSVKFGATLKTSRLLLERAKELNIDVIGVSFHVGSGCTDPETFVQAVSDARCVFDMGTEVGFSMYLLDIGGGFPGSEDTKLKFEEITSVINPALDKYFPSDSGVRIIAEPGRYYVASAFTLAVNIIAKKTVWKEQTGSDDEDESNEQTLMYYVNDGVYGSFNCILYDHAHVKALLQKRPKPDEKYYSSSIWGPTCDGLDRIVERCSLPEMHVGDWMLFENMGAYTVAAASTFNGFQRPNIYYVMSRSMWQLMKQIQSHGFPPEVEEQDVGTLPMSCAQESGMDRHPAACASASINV
# Ornithine decarboxylase = target: T2, Ornithine decarboxylase (Rattus norvegicus, UniProt P09057); assay: (§1) In vitro inhibitory activity against Ornithine Decarboxylase (ODC) isolated from the livers of thioactamide treated rats.; type: functional, tissue-based, Liver
# T2 sequence (P09057 whole entry): T1 sequence (whole entry)
# Summary of the method: (§2)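 ODC was partially purified from livers of rats injected with thioacetamide (100 mg/kg), with specific activity 0.2 nmol/min per mg protein. Activity was measured in vitro across inhibitor concentrations. Ki was obtained by replotting apparent Km against inhibitor concentration.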
# [2] = target: T1, Ornithine decarboxylase (Rattus norvegicus); assay: In vivo inhibitory activity against Ornithine Decarboxylase (ODC) in H-35 hepatoma cells; type: functional; set-up: unit not given here
# Rattus norvegicus [3] = species: Rattus norvegicus; assay: Effect on spermine content of Thioacetamide treated rats after 3 hour; type: functional
# Summary of the method: (§3)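 Female Wistar rats (100-130 g) were pretreated with dexamethasone or thioacetamide, and the analogue was given ip in saline-buffered solution. Liver was sampled 1 h or 3-4 h later. Free polyamines and analogue were measured in perchloric extracts. Polyamines are expressed as % of the inducer-treated liver content. Analogue is expressed as % of the total injected per g liver (10 ± 0.5 μmol). Mean ± SD, three experiments in duplicate.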
# Rattus norvegicus [4] = species: Rattus norvegicus; assay: Effect on putrescine content of (+) isomer Dexamethasone treated rats after 1 hour; type: functional; summary of the method: as §3
# Rattus norvegicus [5] = species: Rattus norvegicus; assay: Effect on putrescine content of Thioacetamide treated rats.; type: functional; summary of the method: as §3
# Rattus norvegicus [6] = species: Rattus norvegicus; assay: Effect on spermine content of meso isomer Dexamethasone treated rats after 4 hour; type: functional; summary of the method: as §3
# Rattus norvegicus [7] = species: Rattus norvegicus; assay: Effect on 1,4-Dimethylputrescinecontent of (+) isomer Dexamethasone treated rats after 4 hour; type: functional; summary of the method: as §3
# Rattus norvegicus [8] = species: Rattus norvegicus; assay: Effect on spermidine content of (+) isomer Dexamethasone treated rats after 1 hour; type: functional; summary of the method: as §3
# Rattus norvegicus [9] = species: Rattus norvegicus; assay: Effect on putrescine content of (+) isomer Dexamethasone treated rats after 4 hour; type: functional; summary of the method: as §3
# Rattus norvegicus [10] = species: Rattus norvegicus; assay: Effect on putrescine content of Thioacetamide treated rats after 3 hr; type: functional; summary of the method: as §3
# Rattus norvegicus [11] = species: Rattus norvegicus; assay: Effect on spermidine content of Thioacetamide treated rats.; type: functional; summary of the method: as §3
# Rattus norvegicus [12] = species: Rattus norvegicus; assay: Effect on putrescine content of Dexamethasone treated rats.; type: functional; summary of the method: as §3
# Rattus norvegicus [13] = species: Rattus norvegicus; assay: Effect on spermine content of Thioacetamide treated rats after 3 hr; type: functional; summary of the method: as §3
# Rattus norvegicus [14] = species: Rattus norvegicus; assay: Effect on spermine content of Thioacetamide treated rats.; type: functional; summary of the method: as §3
# Rattus norvegicus [15] = species: Rattus norvegicus; assay: Effect on putrescine content of (-) isomer Dexamethasone treated rats after 1 hour; type: functional; summary of the method: as §3
# Rattus norvegicus [16] = species: Rattus norvegicus; assay: Effect on putrescine content of meso isomer Dexamethasone treated rats after 4 hour; type: functional; summary of the method: as §3
# Rattus norvegicus [17] = species: Rattus norvegicus; assay: Effect on spermine content of Thioacetamide treated rats after 1 hr; type: functional; summary of the method: as §3
# Rattus norvegicus [18] = species: Rattus norvegicus; assay: Effect on spermidine content of (+) isomer Dexamethasone treated rats after 4 hour; type: functional; summary of the method: as §3
# Rattus norvegicus [19] = species: Rattus norvegicus; assay: Effect on putrescine content of (-) isomer Dexamethasone treated rats after 4 hr; type: functional; summary of the method: as §3
# Rattus norvegicus [20] = species: Rattus norvegicus; assay: Effect on spermidine content of meso isomer Dexamethasone treated rats after 1 hour; type: functional; summary of the method: as §3
# Rattus norvegicus [21] = species: Rattus norvegicus; assay: Effect on 1,4-Dimethylputrescine content of meso isomer Dexamethasone treated rats after 4 hour; type: functional; summary of the method: as §3
# Rattus norvegicus [22] = species: Rattus norvegicus; assay: Effect on spermidine content of Dexamethasone treated rats.; type: functional; summary of the method: as §3
# Rattus norvegicus [23] = species: Rattus norvegicus; assay: Effect on 1,4-Dimethylputrescine content of Thioacetamide treated rats after 3 hr; type: functional; summary of the method: as §3
# Rattus norvegicus [24] = species: Rattus norvegicus; assay: Effect on spermidine content of (-) isomer Dexamethasone treated rats after 4 hour; type: functional; summary of the method: as §3
# Rattus norvegicus [25] = species: Rattus norvegicus; assay: Effect on spermine content of (-) isomer Dexamethasone treated rats after 1 hour; type: functional; summary of the method: as §3
# Rattus norvegicus [26] = species: Rattus norvegicus; assay: Effect on spermidine content of meso isomer Dexamethasone treated rats after 4 hour; type: functional; summary of the method: as §3
# Rattus norvegicus [27] = species: Rattus norvegicus; assay: Effect on spermine content of meso isomer Dexamethasone treated rats after 1 hour; type: functional; summary of the method: as §3
# Rattus norvegicus [28] = species: Rattus norvegicus; assay: Effect on putrescine content of meso isomer Dexamethasone treated rats after 1 hour; type: functional; summary of the method: as §3
# Rattus norvegicus [29] = species: Rattus norvegicus; assay: Effect on 1,4-Dimethylputrescine content of Thioacetamide treated rats after 1 hr; type: functional; summary of the method: as §3
# Rattus norvegicus [30] = species: Rattus norvegicus; assay: Effect on 1,4-Dimethylputrescine content of (-) isomer Dexamethasone treated rats after 4 hour; type: functional; summary of the method: as §3
# Rattus norvegicus [31] = species: Rattus norvegicus; assay: Effect on spermine content of (+) isomer Dexamethasone treated rats after 1 hour; type: functional; summary of the method: as §3
# Rattus norvegicus [32] = species: Rattus norvegicus; assay: Effect on 1,4-Dimethylputrescine content of (-) isomer Dexamethasone treated rats after 1 hour; type: functional; summary of the method: as §3
# Rattus norvegicus [33] = species: Rattus norvegicus; assay: Effect on 1,4-Dimethylputrescine content of meso isomer Dexamethasone treated rats after 1 hour; type: functional; summary of the method: as §3
# Rattus norvegicus [34] = species: Rattus norvegicus; assay: Effect on spermidine content of Thioacetamide treated rats after 1 hr; type: functional; summary of the method: as §3
# Rattus norvegicus [35] = species: Rattus norvegicus; assay: Effect on spermine content of (+) isomer Dexamethasone treated rats after 4 hour; type: functional; summary of the method: as §3
# Rattus norvegicus [36] = species: Rattus norvegicus; assay: Effect on spermidine content of (-) isomer Dexamethasone treated rats after 1 hour; type: functional; summary of the method: as §3
# Rattus norvegicus [37] = species: Rattus norvegicus; assay: Effect on 1,4-Dimethylputrescine content of (+) isomer Dexamethasone treated rats after 1 hour; type: functional; summary of the method: as §3
# Rattus norvegicus [38] = species: Rattus norvegicus; assay: Effect on spermine content of Dexamethasone treated rats.; type: functional; summary of the method: as §3
# Rattus norvegicus [39] = species: Rattus norvegicus; assay: Effect on spermine content of (-) isomer Dexamethasone treated rats after 4 hour; type: functional; summary of the method: as §3
# Rattus norvegicus [40] = species: Rattus norvegicus; assay: Effect on spermidine content of Thioacetamide treated rats after 3 hr; type: functional; summary of the method: as §3
# [41] = as §1; type: functional, tissue-based, Rattus norvegicus, Liver; summary of the method: as §2
compound,measurement,setting,value
CC(N)C(C)CCN (mixture of isomers),Inhibition,[1],70%
same,pKi,Ornithine decarboxylase,2.42
same,Activity,[2],75
NCCCCN [PUTRESCINE],Inhibition,[1],55%
same,pKi,Ornithine decarboxylase,2.48
same,Activity,[2],90
CC(N)CCC(C)N (stereo unspecified) [listing 1 of 2 here],Polyamine content,Rattus norvegicus [3],2600 nM/g
same,Polyamine content,Rattus norvegicus [4],60 nM/g
same,Polyamine content,Rattus norvegicus [5],1370 nM/g
same,Polyamine content,Rattus norvegicus [6],2250 nM/g
same,Polyamine content,Rattus norvegicus [7],400 nM/g
same,Polyamine content,Rattus norvegicus [8],2180 nM/g
same,Polyamine content,Rattus norvegicus [9],660 nM/g
same,Polyamine content,Rattus norvegicus [10],290 nM/g and 510 nM/g and 410 nM/g
same,Polyamine content,Rattus norvegicus [11],2680 nM/g
same,Polyamine content,Rattus norvegicus [12],980 nM/g
same,Polyamine content,Rattus norvegicus [13],3000 nM/g and 2350 nM/g
same,Polyamine content,Rattus norvegicus [14],2400 nM/g
same,Polyamine content,Rattus norvegicus [15],100 nM/g
same,Polyamine content,Rattus norvegicus [16],890 nM/g
same,Polyamine content,Rattus norvegicus [17],2600 nM/g and 2500 nM/g and 2350 nM/g
same,Polyamine content,Rattus norvegicus [18],850 nM/g
same,Polyamine content,Rattus norvegicus [19],580 nM/g
same,Polyamine content,Rattus norvegicus [20],1920 nM/g
same,Polyamine content,Rattus norvegicus [21],50 nM/g
same,Polyamine content,Rattus norvegicus [22],2300 nM/g
same,Polyamine content,Rattus norvegicus [23],1550 nM/g and 900 nM/g and 1150 nM/g
same,Polyamine content,Rattus norvegicus [24],2080 nM/g
same,Polyamine content,Rattus norvegicus [25],2240 nM/g
same,Polyamine content,Rattus norvegicus [26],2280 nM/g
same,Polyamine content,Rattus norvegicus [27],2060 nM/g
same,Polyamine content,Rattus norvegicus [28],160 nM/g
same,Polyamine content,Rattus norvegicus [29],2700 nM/g and 1850 nM/g and 2800 nM/g
same,Polyamine content,Rattus norvegicus [30],40 nM/g
same,Polyamine content,Rattus norvegicus [31],1930 nM/g
same,Polyamine content,Rattus norvegicus [32],1640 nM/g
same,Polyamine content,Rattus norvegicus [33],1640 nM/g
same,Polyamine content,Rattus norvegicus [34],1870 nM/g and 1950 nM/g and 2800 nM/g
same,Polyamine content,Rattus norvegicus [35],1800 nM/g
same,Polyamine content,Rattus norvegicus [36],1280 nM/g
same,Polyamine content,Rattus norvegicus [37],1800 nM/g
same,Polyamine content,Rattus norvegicus [38],2170 nM/g
same,Polyamine content,Rattus norvegicus [39],2220 nM/g
same,Polyamine content,Rattus norvegicus [40],2400 nM/g and 1475 nM/g and 2500 nM/g
CN(C)CCCCN,Inhibition,[1],60%
same,pKi,Ornithine decarboxylase,2.52
same,Activity,[2],68
CC(N)CCC(C)N (racemic),Inhibition,[1],96%
same,Activity,[2],91
CC(N)CCC(C)N (stereo unspecified) [listing 2 of 2 here],Inhibition,[1],93%
same,Activity,[2],90
"CC(N)CCC(C)N (single isomer, unassigned; (-))",Inhibition,[1],97%
same,Activity,[2],97
CNCCCCNC,Inhibition,[1],30%
same,Activity,[2],72
CC(N)CC(C)CN (mixture of isomers),Inhibition,[1],76%
same,pKi,Ornithine decarboxylase,2.54
same,Activity,[2],85
"CC(N)CCC(C)N (single isomer, unassigned; (+))",Inhibition,[1],98%
same,Activity,[2],96
CC(CN)C(C)CN (mixture of isomers),pKi,[41],3.00
